Reference: ChEMBL document CHEMBL4706742, “Induction of Apoptosis in Cancer Cells by Glutathione Transferase Inhibitor Mediated Hydrophobic Tagging Molecules” (2021)
Blank lines part the entries; values can stand above or below the molecule they belong to. Calls of active or inactive are those of the source. The rule behind the calls is not given here.

Legend:
[1] = target: Glutathione S-transferase P (Homo sapiens) (UniProt P09211); experiment: Induction of GSTP1 degradation in human HeLa cells at 80 uM measured after 3 hrs by Western blot analysis; assay type: cell-based
Summary of the method: (§1)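 GSTP protein in whole-cell lysates, detected by Western blot with specific antibodies after 3 h compound exposure. HeLa (high GSTP expression) treated at 40 or 80 μM or over a dose range; A549 and HT1080 cells (high or medium GSTP) also tested. Blots representative of three independent experiments.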

[2] = target: Glutathione S-transferase P (Homo sapiens) (UniProt P09211); experiment: Induction of GSTP1 degradation in human HeLa cells at 40 to 80 uM measured after 3 hrs by Western blot analysis; assay type: cell-based; settings: dose 40-80 µM; summary of the method: as §1
[3] = target: Glutathione S-transferase P (Homo sapiens) (UniProt P09211); experiment: Inhibition of recombinant human N-terminal His-tagged GSTP1 (1 to 210 residues) expressed in Escherichia coli at 100 uM using reduced GSH as substrate measured after 0.5 hrs by CDNB assay
Summary of the method: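 GSTP catalytic activity followed via GSH–CDNB conjugation, read as absorbance at 340 nm specific to the conjugate. Compounds tested up to 100 μM.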

HeLa [4] = experiment: Induction of apoptosis in human HeLa cells assessed as necrotic cells at 20 uM measured after 3 hrs by Annexin V-FITC/propidium iodide staining based flow cytometry (reference value: 0.61%); assay type: functional
[5] = target: Glutathione S-transferase P (Homo sapiens) (UniProt P09211); experiment: Induction of GSTP1 degradation in human HeLa cells assessed as reduction in total JNK expression at 20 to 80 uM measured after 3 hrs by Western blot analysis; assay type: cell-based; settings: dose 20-80 µM
Summary of the method: (§2)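 HeLa cells exposed to compound for 3 h. Total cell lysates probed by Western blot with specific antibodies for phospho-JNK, phospho-c-Jun and total JNK. Total JNK bands quantified by densitometry. Representative of three independent experiments.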

HeLa [6] = experiment: Induction of apoptosis in human HeLa cells measured after 3 hrs by Annexin V-FITC/propidium iodide staining based flow cytometry; assay type: functional, cell-based
[7] = target: Glutathione S-transferase P (Homo sapiens) (UniProt P09211); experiment: Induction of GSTP1 degradation in human HeLa cells assessed as increase in JNK phosphorylation at 5 to 80 uM measured after 3 hrs by Western blot analysis; assay type: cell-based; settings: dose 5-80 µM; summary of the method: as §2
HeLa [8] = experiment: Induction of reactive oxygen species generation in human HeLa cells measured after 3 hrs by DCFH-DA staining based fluorescence laser confocal microscopic analysis; assay type: functional, cell-based; settings: dose 5-80 µM
Summary of the method: (§3)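 HeLa cells loaded with DCFH-DA fluorescent ROS probe after treatment at the indicated concentrations. Fluorescence read at Ex/Em 488/525 by laser confocal microscopy. Rosup 50 μg/mL served as positive control.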

HeLa [9] = experiment: Induction of apoptosis in human HeLa cells assessed as early apoptotic cells at 10 uM measured after 3 hrs by Annexin V-FITC/propidium iodide staining based flow cytometry (reference value: 4.37%); assay type: functional
HeLa [10] = experiment: Induction of apoptosis in human HeLa cells assessed as early apoptotic cells at 20 uM measured after 3 hrs by Annexin V-FITC/propidium iodide staining based flow cytometry (reference value: 4.37%); assay type: functional
HeLa [11] = experiment: Induction of apoptosis in human HeLa cells assessed as late apoptotic cells at 20 uM measured after 3 hrs by Annexin V-FITC/propidium iodide staining based flow cytometry (reference value: 3.59%); assay type: functional
[12] = target: Glutathione S-transferase P (Homo sapiens) (UniProt P09211); experiment: Induction of GSTP1 degradation in human HeLa cells at 40 uM measured after 3 hrs by Western blot analysis relative to control; assay type: cell-based; summary of the method: as §1
HeLa [13] = experiment: Induction of apoptosis in human HeLa cells assessed as late apoptotic cells at 40 uM measured after 3 hrs by Annexin V-FITC/propidium iodide staining based flow cytometry (reference value: 3.59%); assay type: functional
HeLa [14] = experiment: Induction of apoptosis in human HeLa cells assessed as viable cells at 10 uM measured after 3 hrs by Annexin V-FITC/propidium iodide staining based flow cytometry (reference value: 91.43%); assay type: functional; settings: read-out: Activity
HeLa [15] = experiment: Induction of apoptosis in human HeLa cells assessed as necrotic cells at 80 uM measured after 3 hrs by Annexin V-FITC/propidium iodide staining based flow cytometry (reference value: 0.61%); assay type: functional
HeLa [16] = experiment: Induction of apoptosis in human HeLa cells assessed as early apoptotic cells at 40 uM measured after 3 hrs by Annexin V-FITC/propidium iodide staining based flow cytometry (reference value: 4.37%); assay type: functional
[17] = target: Glutathione S-transferase P (Homo sapiens) (UniProt P09211); experiment: Induction of GSTP1 degradation in human A549 cells at 5 to 80 uM measured after 3 hrs by Western blot analysis; assay type: cell-based; settings: dose 5-80 µM; summary of the method: as §1
HeLa [18] = experiment: Induction of apoptosis in human HeLa cells assessed as late apoptotic cells at 80 uM measured after 3 hrs by Annexin V-FITC/propidium iodide staining based flow cytometry (reference value: 3.59%); assay type: functional
HeLa [19] = experiment: Induction of apoptosis in human HeLa cells assessed as early apoptotic cells at 80 uM measured after 3 hrs by Annexin V-FITC/propidium iodide staining based flow cytometry (reference value: 4.37%); assay type: functional
HeLa [20] = experiment: Induction of apoptosis in human HeLa cells assessed as late apoptotic cells at 10 uM measured after 3 hrs by Annexin V-FITC/propidium iodide staining based flow cytometry (reference value: 3.59%); assay type: functional
HeLa [21] = experiment: Induction of apoptosis in human HeLa cells assessed as necrotic cells at 10 uM measured after 3 hrs by Annexin V-FITC/propidium iodide staining based flow cytometry (reference value: 0.61%); assay type: functional
[22] = target: Glutathione S-transferase P (Homo sapiens) (UniProt P09211); experiment: Induction of GSTP1 degradation in human HeLa cells assessed as increase in c-Jun phosphorylation at 5 to 80 uM measured after 3 hrs by Western blot analysis; assay type: cell-based; settings: dose 5-80 µM; summary of the method: as §2
HeLa [23] = experiment: Induction of apoptosis in human HeLa cells assessed as viable cells at 80 uM measured after 3 hrs by Annexin V-FITC/propidium iodide staining based flow cytometry (reference value: 91.43%); assay type: functional; settings: read-out: Activity
HeLa [24] = experiment: Induction of apoptosis in human HeLa cells assessed as viable cells at 40 uM measured after 3 hrs by Annexin V-FITC/propidium iodide staining based flow cytometry (reference value: 91.43%); assay type: functional; settings: read-out: Activity
[25] = target: Glutathione S-transferase P (Homo sapiens) (UniProt P09211); experiment: Induction of GSTP1 degradation in human HT-1080 cells at 5 to 80 uM measured after 3 hrs by Western blot analysis; assay type: cell-based; settings: dose 5-80 µM; summary of the method: as §1
[26] = target: Glutathione S-transferase P (Homo sapiens) (UniProt P09211); experiment: Induction of GSTP1 degradation in human HeLa cells at 80 uM measured after 3 hrs in presence of vacuolar type H (+)-ATPase inhibitor bafilomycin A1 by Western blot analysis; assay type: cell-based
Summary of the method: (§4)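 HeLa cells cotreated with test compound plus bortezomib (20S proteasome inhibitor), PYR-41 (E1 ubiquitin-activating enzyme inhibitor) or bafilomycin A1 (V-ATPase inhibitor, blocks autophagosome–lysosome fusion). GSTP in total cell lysates then detected by Western blot with specific antibodies. Representative of three independent experiments.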

[27] = target: Glutathione S-transferase P (Homo sapiens) (UniProt P09211); experiment: Induction of GSTP1 degradation in human HeLa cells at 80 uM measured after 3 hrs in presence of 20S proteasome inhibitor bortezomib by Western blot analysis; assay type: cell-based; summary of the method: as §4
[28] = target: Glutathione S-transferase P (Homo sapiens) (UniProt P09211); experiment: Induction of GSTP1 degradation in human HeLa cells measured after 3 hrs by Western blot analysis; assay type: cell-based; summary of the method: as §1
HeLa [29] = experiment: Induction of apoptosis in human HeLa cells assessed as viable cells at 20 uM measured after 3 hrs by Annexin V-FITC/propidium iodide staining based flow cytometry (reference value: 91.43%); assay type: functional; settings: read-out: Activity
[30] = target: Glutathione S-transferase P (Homo sapiens) (UniProt P09211); experiment: Induction of GSTP1 degradation in human HeLa cells at 80 uM measured after 3 hrs in presence of ubiquitin activating enzyme E1 inhibitor PYR-41 by Western blot analysis; assay type: cell-based; summary of the method: as §4
[31] = target: Glutathione S-transferase P (Homo sapiens) (UniProt P09211); experiment: Induction of GSTP1 degradation in human HeLa cells measured after 3 hrs in presence of protein synthesis inhibitor cycloheximide by Western blot analysis; assay type: cell-based
Summary of the method: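 HeLa cells pretreated with cycloheximide, then exposed to compound over a dose range for 3 h. GSTP in total lysates read by Western blot with specific antibodies. Blots representative of three independent experiments.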

HeLa [32] = experiment: Induction of apoptosis in human HeLa cells assessed as necrotic cells at 40 uM measured after 3 hrs by Annexin V-FITC/propidium iodide staining based flow cytometry (reference value: 0.61%); assay type: functional
HeLa [33] = experiment: Induction of reactive oxygen species generation in human HeLa cells at 80 uM measured after 3 hrs by DCFH-DA staining based fluorescence laser confocal microscopic analysis; assay type: functional, cell-based; summary of the method: as §3
[34] = target: Glutathione S-transferase P (Homo sapiens) (UniProt P09211); experiment: Induction of GSTP1 degradation in human HeLa cells at 5 to 80 uM measured after 3 hrs by Western blot analysis; assay type: cell-based; settings: dose 5-80 µM; summary of the method: as §1
[35] = target: Glutathione S-transferase P (Homo sapiens) (UniProt P09211); experiment: Induction of GSTP1 degradation in human A549 cells at 40 to 80 uM measured after 3 hrs by Western blot analysis; assay type: cell-based; settings: dose 40-80 µM; summary of the method: as §1
[36] = target: Glutathione S-transferase P (Homo sapiens) (UniProt P09211); experiment: Induction of GSTP1 degradation in human HT-1080 cells at 40 to 80 uM measured after 3 hrs by Western blot analysis; assay type: cell-based; settings: dose 40-80 µM; summary of the method: as §1

Glutathione S-transferase P (Homo sapiens), sequence (P09211 2-210 limits assumed): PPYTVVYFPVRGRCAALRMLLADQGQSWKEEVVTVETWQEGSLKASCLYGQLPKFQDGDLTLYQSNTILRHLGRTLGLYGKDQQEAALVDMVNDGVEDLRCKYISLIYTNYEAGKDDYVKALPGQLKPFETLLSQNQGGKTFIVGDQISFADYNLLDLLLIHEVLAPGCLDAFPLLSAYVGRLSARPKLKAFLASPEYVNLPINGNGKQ

SMILES: C=C(CC)C(=O)c1ccc(OCC(=O)OCCOC23CC4CC(CC(C4)C2)C3)c(Cl)c1Cl
Activity [2]: inactive | inhibition [3]: Active

SMILES: C=C(CC)C(=O)c1ccc(OCC(=O)OCCOCCOCCOCCOC23CC4CC(CC(C4)C2)C3)c(Cl)c1Cl
Activity [2]: inactive | inhibition [3]: Active

SMILES: C=C(CC)C(=O)c1ccc(OCC(=O)NCCCCNC(=O)CC23CC4CC(CC(C4)C2)C3)c(Cl)c1Cl
Activity (HeLa [4]): 0.93% | Activity [5]: Active | Activity (HeLa [6]): Dose-dependent effect | Activity [2]: Active | Activity [7]: Active | Activity (HeLa [8]): Dose-dependent effect | Activity (HeLa [9]): 3.28% | Activity (HeLa [10]): 15.48% | Activity (HeLa [11]): 26.61% | Activity [12]: 80% | Activity (HeLa [13]): 34.59% | viability at 10 µM (HeLa [14]): 92.5% | Activity (HeLa [15]): 0.23% | Activity (HeLa [16]): 19.7% | Activity [17]: Active | Activity (HeLa [18]): 61.27% | Activity (HeLa [19]): 18.03% | Activity (HeLa [20]): 3.7% | inhibition [3]: Active | Activity (HeLa [21]): 0.49% | Activity [22]: Active | viability at 80 µM (HeLa [23]): 20.5% | viability at 40 µM (HeLa [24]): 45% | Activity [25]: Active | Activity [26]: inactive | Activity [27]: inactive | Activity [28]: Dose-dependent effect | viability at 20 µM (HeLa [29]): 57% | Activity [30]: inactive | Activity [31]: Dose-dependent effect | Activity (HeLa [32]): 0.75%

SMILES: C=C(CC)C(=O)c1ccc(OCC(=O)O)c(Cl)c1Cl [ETHACRYNIC ACID]
Activity (HeLa [33]): inactive | Activity (HeLa [15]): 1.72% | Activity (HeLa [18]): 10.3% | Activity (HeLa [19]): 3.67% | viability at 80 µM (HeLa [23]): 84.3%

SMILES: C=C(CC)C(=O)c1ccc(OCC(=O)NCCNC(=O)OC(C)(C)C)c(Cl)c1Cl
Activity [34]: inactive | Activity [35]: inactive | Activity [36]: inactive

SMILES: C=C(CC)C(=O)c1ccc(OCC(=O)OCCOCCOC23CC4CC(CC(C4)C2)C3)c(Cl)c1Cl
Activity [2]: inactive | inhibition [3]: Active

SMILES: C=C(CC)C(=O)c1ccc(OCC(=O)OCCOCCOCCOC23CC4CC(CC(C4)C2)C3)c(Cl)c1Cl
Activity [2]: inactive | inhibition [3]: Active

SMILES: C=C(CC)C(=O)c1ccc(OCC(=O)NC23CC4CC(CC(C4)C2)C3)c(Cl)c1Cl
Activity [2]: Active | inhibition [3]: Active

Continued, values first:

Activity [1]: Active
SMILES: C=C(CC)C(=O)c1ccc(OCC(=O)NCCCCCCNC(=O)OC(C)(C)C)c(Cl)c1Cl

Activity [2]: Active | inhibition [3]: Active
SMILES: C=C(CC)C(=O)c1ccc(OCC(=O)NCCNC(=O)CC23CC4CC(CC(C4)C2)C3)c(Cl)c1Cl

Activity [2]: Active | inhibition [3]: Active
SMILES: C=C(CC)C(=O)c1ccc(OCC(=O)NCCCCCCNC(=O)CC23CC4CC(CC(C4)C2)C3)c(Cl)c1Cl
